# RGS4 inh – inhibitors of human RGS4; AID 463165; P49798; B-score at 10 µM; 310,000 tested, 0.45% active; HEK293 M3R/RGS4 inducible, Fluo-4 calcium flux; active compounds read high; triggered by carbachol at its EC20;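 active = B-score, a plate-corrected calcium signal, over three deviations above library mean, with baseline fluorescence within five deviations of library mean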;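 also: RGS4 expression induced by doxycycline in cells with stable M3 receptor; B-score is computed from the integrated fluorescence ratio over baseline after carbachol; higher B-score means a larger calcium signal and so more RGS4 inhibition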
# Target sequence (P49798 whole entry, looked up): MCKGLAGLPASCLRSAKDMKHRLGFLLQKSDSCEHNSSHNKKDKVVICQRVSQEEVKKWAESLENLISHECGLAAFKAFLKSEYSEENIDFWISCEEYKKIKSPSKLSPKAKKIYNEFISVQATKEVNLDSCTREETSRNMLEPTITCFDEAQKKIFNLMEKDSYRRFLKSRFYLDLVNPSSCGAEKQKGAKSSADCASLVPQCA
# MrgX1 antag – blocks BAM8-22 activation of human MrgX1 receptor | Q96LB2 | MRGX1-HEK293 calcium flux, Fluo-4, BAM8-22 antagonism; active compounds read low | B-score at 10 µM | 310,000 tested, 1.3% active | AID 588676;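 active = calcium-response B-score plate-corrected more than 3 library SD below zero, starting fluorescence within 5 deviations, no agonist response on first addition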;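 also: peak minus trough fluorescence over baseline after final BAM8-22 challenge near maximal dose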
# Target sequence (Q96LB2 whole entry, looked up): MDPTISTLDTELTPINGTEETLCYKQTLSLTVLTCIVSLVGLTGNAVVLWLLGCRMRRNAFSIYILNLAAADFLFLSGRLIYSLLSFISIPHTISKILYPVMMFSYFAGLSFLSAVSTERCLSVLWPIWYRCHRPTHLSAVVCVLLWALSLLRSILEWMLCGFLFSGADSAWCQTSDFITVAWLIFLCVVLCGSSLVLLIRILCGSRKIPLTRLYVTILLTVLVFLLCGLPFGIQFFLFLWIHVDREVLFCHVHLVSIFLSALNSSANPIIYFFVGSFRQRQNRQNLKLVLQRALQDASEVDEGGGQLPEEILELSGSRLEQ
# MrgX1 PAM – human MrgX1 positive allosteric modulation, primary screen. MrgX1-HEK293, Fluo-4 calcium flux, FDSS; active compounds read high. B-score at 10 µM. 310,000 tested, 0.63% active. AID 588675;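 active = plate-corrected calcium response at least 3 library SD above typical, normal starting fluorescence, not activating the receptor alone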;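 also: compound read alongside a low EC10 to EC30 dose of BAM8-22 agonist; peak minus trough fluorescence over baseline measured at the second addition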
# MrgX1 ag – human MrgX1 receptor agonism, primary screen; MrgX1-HEK293 cells, Fluo-4 calcium fluorescence, agonist mode; active compounds read high; Q96LB2; B-score at 10 µM; 310,000 tested, 0.44% active;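 active = calcium response B-score plate-corrected fluorescence ratio at least 3 library SD, with starting fluorescence B-score inside 5 SD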
#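 Material: MrgX1-expressing HEK293 cells; input: 15,000 cells per well; doses: test compound given as first of three sequential additions; schedule: overnight plating before 1 h dye loading; technique: Fluo-4 NW calcium-flux fluorescence, kinetic read; evaluation: baseline-normalised fluorescence change ratio, B-scored; control set: plate-wise positive and negative controls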
# RGS4 pot – potentiators or activators of RGS4 | HEK293 M3R/inducible RGS4, carbachol calcium flux Fluo4; active compounds read low | B-score at 10 µM | 310,000 tested, 0.92% active | AID 463111;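 active = B-score of the integrated calcium signal more than 4 SD below the library mean, with starting fluorescence not abnormally high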;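 also: negative B-score means reduced calcium response which marks RGS4 activation or potentiation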
#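 Also added: carbachol at ECmax as muscarinic agonist stimulus; Assay system: HEK293 cells with stable M3R and inducible RGS4; Timing: overnight RGS4 induction, 30 min dye load 37 °C, 20 min compound RT; Measured by: Fluo4-AM (2 µM) calcium-flux fluorescence, kinetic read.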
# Numbers without * were called inactive; i = inactive; · = no result given. Only some compounds are listed: those with a hit (about 3.5% of all), similar ones and a draw of the others.
SMILES,RGS4 inh,MrgX1 antag,MrgX1 PAM,MrgX1 ag,RGS4 pot
CC12CCC(C(=O)N3CCCCC3)([C@H](Br)C1=O)C2(C)C (some centres not stated),i,i,i,i,i
COCCN(C(=O)Cc1cccs1)C(C(=O)NCc1ccc(OC)cc1)c1ccc(C(C)C)cc1 (configuration not stated),i,i,i,i,-7*
COc1ccccc1CNN,i,i,8*,i,i
N#CC1=C(N)SC(N)=C(C#N)C1Cc1ccccc1,i,i,i,i,i
Cc1ccc(S(=O)(=O)c2cc3c(=O)n4ccccc4nc3n(Cc3ccco3)c2=N)cc1C,i,i,i,31*,i
O=C(O)CCCCCN1C(=O)/C(=C\c2cn(-c3ccccc3)nc2-c2cccs2)SC1=S,i,i,i,i,-7*
Cc1ccc2c(c1)cc(CN(Cc1cccnc1)C(=O)c1ccccc1)c1nnnn12,i,i,i,i,i
Cc1nc2ccccn2c1/C(O)=C1\C(=O)C(=O)N(CCCN(C)C)C1c1ccc(F)cc1 (configuration not stated),·,-4.8*,i,i,·
O=C(NCCNc1ccccc1[N+](=O)[O-])c1cc(F)c(F)cc1Cl,i,i,i,i,i
CN1CCN(CCCNC(=O)c2ccc(/C=C3\Sc4ccccc4N(Cc4ccc(F)cc4)C3=O)cc2)CC1,i,·,·,·,-7.5*
COc1ccc(/C=C/c2cccc[n+]2C)c(O)c1,i,i,i,i,i
CCNc1ccc(Br)cc(C(=O)/C=C/c2ccc(Cl)cc2Cl)c1=O,i,-6.1*,i,i,i
CC(=O)C1=C(c2ccccc2)NC(=O)NC1c1ccccc1 (configuration not stated),i,i,i,i,i
CC(=O)Nc1ccc(OCCOc2ccc(/C=C3\C(=N)N4N=C(C)SC4=NC3=O)cc2)cc1,i,i,9.5*,i,i
COC(=O)c1ccc(/C=N/OCC(=O)NCc2ccc(F)cc2)cc1,i,-5.4*,i,i,i
CC(C)n1nc(C(=O)Nc2ccccc2N2CCOCC2)c2ccccc2c1=O,i,i,i,i,i
CCc1ccc(OCC(=O)NNC(=O)c2nn(CC)c(=O)c3ccccc23)cc1,i,i,9.6*,i,i
COc1ccc(C2C(C(C)=O)=C(O)C(=O)N2c2ccccn2)cc1 (configuration not stated),i,i,i,i,i
OC(COc1ccccc1Cl)CN1CCN(CC(O)COc2ccccc2Cl)CC1 (configuration not stated),i,i,i,i,-7.7*
O=C(Nc1ccccc1C(=O)N1CCCCC1)c1cccs1,i,i,i,i,i
O=C(COC(=O)/C=C/C(=O)OCC(=O)NC12CC3CC(CC(C3)C1)C2)NC12CC3CC(CC(C3)C1)C2,i,i,i,i,i
COc1ccc(Oc2cc(NN3CCCCC3)c([N+](=O)[O-])cc2[N+](=O)[O-])cc1OC,i,i,i,i,-8.2*
COc1ccc(-c2nc(-c3cccs3)c(-c3cccs3)[nH]2)cc1OC,i,i,i,i,-8*
CC(C)C[C@@H](NC(=O)C1CCC(CNC(=O)[C@@H]2CCCN2C(=O)OC(C)(C)C)CC1)C(=O)O (some centres not stated),i,i,i,i,i
O=C(CSc1nnc(-c2cccnc2)n1Cc1ccco1)N1c2ccccc2Sc2ccccc21,·,-4.5*,i,i,·
SMILES,RGS4 inh,MrgX1 antag,MrgX1 PAM,MrgX1 ag,RGS4 pot
CC1=CCC(C(=O)O)C(C(=O)NC2CCCCC2)C1 (configuration not stated),i,i,i,i,i
O=C(Nc1cc2c(oc1=O)CCCC2=O)c1ccc(Cl)cc1,i,i,i,i,i
COc1ccc(C(=O)N/N=C(/C)c2cccc(NC(=O)c3ccncc3)c2)cc1OC,i,i,i,i,-7*
Cc1cc2nc(C(C)(C)C)cc(N)n2n1,i,i,i,i,i
CCOC(=O)c1cnc2ccc(C(=O)OC)cc2c1NCCc1ccc(OC)c(OC)c1,i,-6.4*,i,i,i
Cn1c(=O)c([N+](=O)[O-])c(NCC(O)c2ccccc2)c2ccccc21 (configuration not stated),i,-5.7*,i,i,i
COc1ccccc1N1CCN(C(=O)c2sc3nc(C)nc(N4CCN(c5ccccn5)CC4)c3c2C)CC1,i,i,i,i,-8.2*
[N-]=[N+]=NC[C@H](Cc1ccccc1)N1CC[C@@H](NC(=O)OCc2ccccc2)CCC1=O,i,i,i,i,i
CCOc1ccc(S(=O)(=O)Nc2ccc(S(=O)(=O)N3CCCC3)cc2)cc1,i,i,i,i,i
O=C(N/N=C/C=C/c1ccccc1)C(O)c1ccccc1 (configuration not stated),i,-5.9*,i,i,i
Cc1ccc(S(=O)(=O)c2cc3c(=O)n4ccccc4nc3n(CCc3ccccc3)c2=N)cc1,i,i,i,i,-7.2*
c1nc(N2CCOCC2)c2c3c(sc2n1)CCCC3,i,i,i,i,i
c1coc(C2Nc3cccc4cccc(c34)N2)c1,7.2*,i,i,i,i
COc1ccc(C(C)NC(=O)Nc2ccc(C(C)=O)cc2)cc1OC (configuration not stated),i,i,i,i,i
CN(C)/N=C/C=C1\CCC/C(=C/c2cccs2)C1=O,i,i,9.4*,i,i
CCC(C)N(CCNC(=O)CC1Oc2ccc(C)cc2NC1=O)C1CCCCC1 (configuration not stated),i,i,i,i,-7.3*
O=C(NC(=S)Nc1ccccn1)c1cncc(Br)c1,i,i,i,i,i
CCCCN(CCCC)c1nc2ccccc2nc1C(C#N)C(=O)NCCCOC (configuration not stated),i,i,i,i,-9.5*
C[C@@H]1O[C@@H](OC2C(O)C(OCCc3ccc(O)c(O)c3)OC(CO)C2OC(=O)/C=C/c2ccc(O)c(O)c2)[C@H](O)[C@H](O)[C@H]1O (some centres not stated),i,-5.1*,i,i,i
COc1cc(/C=C2/C(=N)N3N=C(CC(=O)N4CCOCC4)SC3=NC2=O)ccc1OCc1ccccc1F,i,i,17*,i,i
CCCN1CCN(C(=O)C2CCCN(c3ncnc4c3nc3n4CCCCC3)C2)CC1 (configuration not stated),i,i,i,i,i
COc1ccc(-n2ccnc2)cc1,i,i,i,i,i
COc1ccc(-c2nn(-c3ccccc3)cc2/C=C2/SC(=S)N(CCC(=O)O)C2=O)c(C)c1,i,i,i,i,-7.7*
COc1ccc(-c2csc(NC(=O)C3CCCO3)n2)cc1 (configuration not stated),i,i,i,i,-7*
